B1: tRNA (parent)
chain: GUUCCGUUGGCGUAAUGGUAACGCGUCUCCCUCCUAAGGAGAAGACUGCGGGUUCGAGUCCCGUACGGAACG

Variants of: B1
Experiment: yeast fitness, log relative to wild type (ln ratio); higher = fitter; tRNA-Arg(CCU), competitive growth, 37 C, 1 M NaCl
Method in brief: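 Two independent transformations put a combinatorial tRNA-Arg(CCU) variant library on a HIS3 centromeric plasmid into BY4742 lacking the chromosomal gene. Pools were grown in SC-HIS at 30 °C for 4 generations, then in SC-HIS 1M NaCl at 37 °C for ~6.5 generations (~26.5 h), with three outputs taken per input. Fitness compares a genotype's generations with the wild type's as a natural log ratio. Those generations are OD-scaled log2 output/input frequencies, inverse-variance weighted across replicates, from 125 bp paired-end Illumina counts.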

Variant | yeast fitness (ln)
U2C G6U C27U C46U A69G A70G | -0.274
U2C G6U C27U C46U A69G A70U | -0.196
U2C G6U C27U A43C C66A A70G C71U | -0.0868
U2G A43C C71U | -0.102
U2C G6U C27U C66A A69G A70G C71U | -0.0793
U2C G6U C27U A43C C46U A69G A70G C71U | -0.188
U2G C27U A43C C46U C66U A70G C71U | -0.231
U2C G6U C27U C46U C66A A70U C71U | -0.161
U2C G6U C46U C66U A70U C71U | -0.202
U2C G6U C27U A43C C46U C66U A69G A70G | -0.256
U2C G6U C27U A43C C46U C66U A69G A70U | -0.3
U2C G6U C27U A43C C46U | -0.0629
U2G A43C C46U A70G C71U | -0.149
U2G C27U A43C C46U A70U C71U | -0.0906
U2C G6U C66A A70G C71U | -0.0156
U2G C27U A43C C46U C66A C71U | -0.182
U2G A43C C46U C66A | -0.101
U2G A43C C46U C66U | -0.14
U2G C27U A43C C66A C71U | -0.238
U2G A43C C46U C66U A69G | -0.199
U2G C27U A43C C66A A70U | -0.0548

Variant | yeast fitness (ln)
U2G C27U A43C C66A A70G | -0.179
U2C G6U C46U C66U A70U | -0.0353
U2C G6U C46U C66U A70G | -0.0115
U2C G6U A69G C71U | -0.0844
U2C G6U C27U C46U A70U C71U | -0.171
U2C G6U C46U C66U A69G A70U | -0.0758
U2C G6U C46U C66U A69G A70G | -0.066
U2C G6U C27U A43C C46U C66U A70G C71U | -0.225
U2C G6U C27U A43C C66U A70G | -0.366
U2C G6U C27U A43C C66U A70U | -0.156
U2G A43C C46U C66A A69G C71U | -0.302
U2C G6U C46U C66A | -0.0276
U2C G6U C46U C66U | -0.12
U2G A43C C66A A70G | -0.103
U2G A43C C66A A70U | -0.0996
U2C G6U C27U A69G A70U C71U | -0.354
U2C G6U C27U A43C C46U C66U A69G A70U C71U | -0.391
U2C G6U C27U A43C C46U C66U A69G A70G C71U | -0.275
U2G C27U A43C C46U A69G C71U | -0.193
U2G C27U A43C C66A | -0.171
U2G C27U A43C C66U | -0.214

Variant | yeast fitness (ln)
U2G A43C C66A A70U C71U | -0.316
U2C G6U C27U A43C C66A A70U C71U | -0.272
U2C G6U C27U A43C C46U C66A A69G A70U | -0.101
U2C G6U C27U A43C C46U C66A A69G A70G | -0.051
U2C G6U C27U C46U A70G C71U | -0.359
U2G A43C C46U A69G | -0.0675
U2C G6U C27U C46U C66U A69G A70U | -0.218
U2C G6U C27U C46U C66U A69G A70G | -0.3
U2C G6U C66A A69G A70G | -0.0222
U2C G6U C66A A69G A70U | -0.25
U2C G6U C27U C46U A69G C71U | -0.232
U2C G6U A70U | -0.0726
U2C G6U A70G | -0.0391
U2C G6U C27U A43C A69G C71U | -0.343
U2G C27U A43C C46U C66U A70U C71U | -0.265
U2C G6U C27U C46U C66U C71U | -0.183
U2C G6U C66U A70G C71U | -0.0593
U2G C27U A43C C46U A70G C71U | -0.115
U2C G6U C27U A43C C46U C66U A69G C71U | -0.465
U2C G6U C27U A43C C66U A70G C71U | -0.313
U2G A43C C46U C66A A70U C71U | -0.193

Variant | yeast fitness (ln)
U2C G6U C27U A43C C46U C66A A70G | -0.0237
U2C G6U C27U A43C C46U C66A A70U | -0.0786
U2C G6U C46U C66A A69G A70U C71U | -0.185
U2G A43C C46U C66U A70U | -0.101
U2G A43C C46U C66U A70G | -0.0585
U2G A43C C46U C66A A70G C71U | -0.165
U2G A43C A70G C71U | -0.123
U2G A43C A69G A70U | -0.023
U2G A43C A69G A70G | -0.0982
U2C G6U C27U A43C C46U A69G A70G | -0.227
U2C G6U C27U A43C C46U A69G A70U | -0.126
U2G C27U A43C C46U A69G A70U C71U | -0.295
U2C G6U C27U C46U C66U A70G C71U | -0.177
U2G A43C C66A A69G A70G C71U | -0.235
U2C G6U C27U A43C C66A A69G A70G | -0.156
U2G A43C C66A C71U | -0.267
U2G A43C C46U A69G A70G C71U | -0.12
U2C G6U C27U A70G C71U | -0.309
U2G A43C A69G C71U | -0.163
U2C G6U C27U C46U C66A A70G C71U | -0.0247

Reference: the RNAGym collection of RNA variant scans (doi:10.1038/s41586-018-0170-7)
